Data published in ChEMBL document CHEMBL1147062, “Therapeutic anticancer efficacy of a synthetic diazonamide analog in the absence of overt toxicity” (Proc Natl Acad Sci U S A, 2007).
Calls of active or inactive are those of the source. No cut-off for these calls is given here.

How the values were obtained:
Mus musculus [1] = experiment: Toxicity in human HCT116 cells xenografted NCR nu/nu mouse assessed as decrease in neutrophil count in peripheral blood at 20 mg/kg, iv QD for 6 days relative to control; format: organism-based, HCT-116; parameters: dose 20 mg/kg, route intravenous; settings: in vivo, 144 h
In short: (§1)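 NCR nu/nu mice received 10^7 HCT116 cells s.c. in the left flank 12 days before therapy. Dosing was i.v. qd × 6: 20 mg/kg in cremaphor:ethanol/5% dextrose, or 2 mg/kg vinblastine sulfate in 5% dextrose. Mice were weighed daily. On day 8, Gr1hi neutrophils in tail-vein blood and femoral marrow were counted by flow cytometry and compared with control by ANOVA and Dunnett's test.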

HCT-116 [2] = experiment: Antitumor activity against human HCT116 cells xenografted into NCR nu/nu mouse at 0.45 mg/kg, ip dosed in q2-3dX6 schedule relative to control; format: functional; settings: route intraperitoneal
MDA-MB-435 [3] = experiment: Antitumor activity against human MDA-MB-435 cells xenografted into NCR nu/nu mouse at 0.7 mg/kg, ip dosed in q3-4dX4 schedule relative to control; format: functional; settings: route intraperitoneal
Mus musculus [4] = experiment: Toxicity in human HCT116 cells xenografted NCR nu/nu mouse assessed as decrease in neutrophil count in peripheral blood at 2 mg/kg, iv QD for 6 days relative to control; format: organism-based, HCT-116; parameters: dose 2 mg/kg, route intravenous; settings: in vivo, 144 h; in short: as §1
Mus musculus [5] = experiment: Toxicity in human HCT116 cells xenografted NCR nu/nu mouse assessed as loss of body weight iv QD for 6 days; settings: in vivo, 144 h
Mus musculus [6] = experiment: Toxicity in human HCT116 cells xenografted NCR nu/nu mouse assessed as loss of body weight at 20 mg/kg, iv QD for 6 days; format: organism-based, HCT-116; parameters: dose 20 mg/kg, route intravenous; settings: in vivo, 144 h; in short: as §1
Mus musculus [7] = experiment: Toxicity in human HCT116 cells xenografted NCR nu/nu mouse assessed as decrease in neutrophil count in bone marrow at 2 mg/kg, iv QD for 6 days relative to control; format: organism-based, HCT-116; parameters: dose 2 mg/kg, route intravenous; settings: in vivo, 144 h; in short: as §1
Mus musculus [8] = experiment: Toxicity in human HCT116 cells xenografted NCR nu/nu mouse assessed as decrease in neutrophil count in bone marrow at 20 mg/kg, iv QD for 6 days relative to control; format: organism-based, HCT-116; parameters: dose 20 mg/kg, route intravenous; settings: in vivo, 144 h; in short: as §1
Mus musculus [9] = experiment: Toxicity in NCR nu/nu mouse neutropenia model assessed as decrease in neutrophil count in peripheral blood at 20 mg/kg, iv QD for 6 days relative to control; format: organism-based; parameters: dose 20 mg/kg, route intravenous; settings: in vivo, 144 h
In short: (§2)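 Non-tumor-bearing NCR nu/nu mice, four to five per group, got 20 mg/kg i.v. qd × 6 in cremaphor:ethanol/5% dextrose, or vehicle. They were weighed and observed daily and killed on day 8. Tail-vein blood and femoral marrow were lysed of erythrocytes, stained for Gr1 and analyzed by flow cytometry. Neutrophil counts were %Gr1hi × white cells per ml or per femur. Groups were compared with control by one-way ANOVA and Dunnett's test.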

PC-3 [10] = experiment: Antitumor activity against human PC3 cells xenografted into NCR nu/nu mouse at 20 mg/kg, iv dosed in qdX6 schedule relative to control; format: functional
In short: (§3)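 Nude mice received 10^7 PC3 cells s.c. in the left flank and were randomized at ≈250 mm3 into groups of six to seven. Dosing was i.v. daily for 6 consecutive days, in 0.2 ml cremaphor:ethanol (1:1) diluted in 5% dextrose. Tumors were measured by calipers as (length × width2)/2, and weight was tracked alongside.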

PC-3 [11] = experiment: Antitumor activity against human PC3 cells xenografted into NCR nu/nu mouse at 7.5 mg/kg, iv dosed in qdX6 schedule relative to control; format: functional; in short: as §3
Mus musculus [12] = experiment: Toxicity in NCR nu/nu mouse neutropenia model assessed as severe flaking of skin at 20 mg/kg, iv QD for 6 days; format: organism-based; parameters: dose 20 mg/kg, route intravenous; settings: in vivo, 144 h; in short: as §2
PC-3 [13] = experiment: Antitumor activity against human PC3 cells xenografted into NCR nu/nu mouse at 20 mg/kg, iv dosed in q2-3dX6 schedule relative to control; format: functional
In short: (§4)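 NCR nu/nu mice given 7.5–10 × 10^6 tumor cells s.c. in the left flank. At ≈100–300 mm3 (5–10 days), mice were randomized into groups of 4–7. Compound was predissolved in 1:1 cremaphor:ethanol, then diluted into 5% dextrose. Dosed i.v. or i.p. in 0.2 ml on Monday, Wednesday and Friday for 2 weeks. Caliper measurements 2–3 times weekly; volume = (length × width2)/2.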

Mus musculus [14] = experiment: Toxicity in NCR nu/nu mouse assessed as loss of body weight at 20 mg/kg, iv for 6 days; format: organism-based; parameters: dose 20 mg/kg, route intravenous; settings: in vivo, 144 h
In short: (§5)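 Nude mice carried 10^7 PC3 cells s.c. in the left flank and were randomized into groups of six to seven when tumors reached ≈250 mm3. Mice were dosed at 20, 7.5 or 2.5 mg/kg for 6 consecutive days. Body weight was tracked against starting weight, including 2 days after the last dose.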

PC-3 [15] = experiment: Antitumor activity against human PC3 cells xenografted into NCR nu/nu mouse at 2.5 mg/kg, iv dosed in qdX6 schedule relative to control; format: functional; in short: as §3
Mus musculus [16] = experiment: Toxicity in NCR nu/nu mouse assessed as loss of body weight at 7.5 mg/kg, iv for 6 days; format: organism-based; parameters: dose 7.5 mg/kg, route intravenous; settings: in vivo, 144 h; in short: as §5
HCT-116 [17] = experiment: Antitumor activity against human HCT116 cells xenografted into NCR nu/nu mouse at 20 mg/kg, iv dosed in q2-3dX6 schedule relative to control; format: functional; in short: as §4
Mus musculus [18] = experiment: Toxicity in NCR nu/nu mouse neutropenia model assessed as loss of body weight at 20 mg/kg, iv QD for 6 days; format: organism-based; parameters: dose 20 mg/kg, route intravenous; settings: in vivo, 144 h; in short: as §2
Mus musculus [19] = experiment: Toxicity in NCR nu/nu mouse neutropenia model assessed as decrease in neutrophil count in bone marrow at 20 mg/kg, iv QD for 6 days relative to control; format: organism-based; parameters: dose 20 mg/kg, route intravenous; settings: in vivo, 144 h; in short: as §2
Mus musculus [20] = experiment: Toxicity in NCR nu/nu mouse assessed as loss of body weight at 2.5 mg/kg, iv for 6 days; format: organism-based; parameters: dose 2.5 mg/kg, route intravenous; settings: in vivo, 144 h; in short: as §5
MDA-MB-435 [21] = experiment: Antitumor activity against human MDA-MB-435 cells xenografted into NCR nu/nu mouse at 20 mg/kg, ip dosed in q3-4dX4 schedule relative to control; format: functional; settings: route intraperitoneal
In short: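 NCR nu/nu mice bearing s.c. left-flank xenografts (7.5–10 × 10^6 cells) were randomized at ≈100–300 mm3 into groups of 4–7. Dosing was i.p. in 0.2 ml, with cremaphor:ethanol (1:1) stock diluted in 5% dextrose. Body weight and caliper tumor size were recorded 2–3 times per week; volume = (length × width2)/2.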

HCT-116 [22] = experiment: Antitumor activity against human HCT116 cells xenografted into NCR nu/nu mouse at 20 mg/kg, ip dosed in q2-3dX6 schedule relative to control; format: functional; settings: route intraperitoneal; in short: as §4
[23] = Terminal half life in NCR nu/nu mouse plasma at 20 mg/kg, iv; format: ADME, organism-based; parameters: dose 20 mg/kg, route intravenous
In short: (§6)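 Each NCR nu/nu mouse got one i.v. bolus of 20 mg/kg in 0.2 ml of 1:1 cremaphor:ethanol (10%) diluted in 5% dextrose. At set times mice were killed by CO2 overdose and bled by cardiac puncture into sodium citrate. Plasma was spun 10 min at 8,000 × g and frozen at −80°C. LC-MS used an internal standard and a spiked blank murine plasma standard curve. Parameters came from noncompartmental analysis.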

[24] = AUC in NCR nu/nu mouse plasma at 20 mg/kg, iv; format: ADME, organism-based; parameters: dose 20 mg/kg, route intravenous; in short: as §6
[25] = Clearance in NCR nu/nu mouse plasma at 20 mg/kg, iv; format: ADME, organism-based; parameters: dose 20 mg/kg, route intravenous; in short: as §6
HCT-116 [26] = experiment: Antitumor activity against human HCT116 cells xenografted into NCR nu/nu mouse at 5 mg/kg, iv dosed in q2-3dX6 schedule relative to control; format: functional; in short: as §4
Mus musculus [27] = experiment: Volume of distribution in NCR nu/nu mouse plasma at 20 mg/kg, iv; format: ADME, organism-based; parameters: dose 20 mg/kg, route intravenous; settings: in vivo; in short: as §6
HCT-116 [28] = experiment: Antitumor activity against human HCT116 cells xenografted into NCR nu/nu mouse at 5 mg/kg, ip dosed in q2-3dX6 schedule relative to control; format: functional; settings: route intraperitoneal; in short: as §4
[29] = Drug level in NCR nu/nu mouse plasma at 20 mg/kg, iv after 24 hrs; format: ADME, organism-based; parameters: dose 20 mg/kg, route intravenous; in short: as §6
PC-3 [30] = experiment: Induction of histone H3 phosphorylation in human PC3 cells xenografted into NCR nu/nu mouse at 20 mg/kg, iv; format: functional, organism-based; parameters: dose 20 mg/kg
In short: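 nu/nu mice carried 10^7 PC3 cells s.c. in the left flank. On day 8 they got one i.v. dose of 20 mg/kg or vehicle, two mice per group. Tumors were taken 12 h later, snap-frozen and homogenized in RIPA buffer with phosphatase and protease inhibitors. 100 µg protein was Western blotted for phospho-histone H3, with actin as control.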

| SMILES | Activity (Mus musculus [1]) | Activity (Mus musculus [4]) | Activity (Mus musculus [5]) | Activity (Mus musculus [6]) | Activity (Mus musculus [7]) | Activity (Mus musculus [8]) | Activity (Mus musculus [9]) | LCK (PC-3 [10]) | T/C (PC-3 [10]) [%] | LCK (PC-3 [11]) | T/C (PC-3 [11]) [%] | Activity (Mus musculus [12]) | LCK (PC-3 [13]) | T/C (PC-3 [13]) [%] | Activity (Mus musculus [14]) | T/C (PC-3 [15]) [%] | Activity (Mus musculus [16]) | LCK (HCT-116 [17]) | T/C (HCT-116 [17]) [%] | Activity (Mus musculus [18]) | other results |
| --- | --- | --- | --- | --- | --- | --- | --- | --- | --- | --- | --- | --- | --- | --- | --- | --- | --- | --- | --- | --- | --- |
| CC[C@]1(O)C[C@@H]2CN(CCc3c([nH]c4ccccc34)[C@@](C(=O)OC)(c3cc4c(cc3OC)N(C)[C@H]3[C@@](O)(C(=O)OC)[C@H](OC(C)=O)[C@]5(CC)C=CCN6CC[C@]43[C@@H]65)C2)C1.O=S(=O)(O)O [VINBLASTINE SULFATE] | Toxic | Toxic | Toxic | Toxic | Toxic | Toxic |  |  |  |  |  |  |  |  |  |  |  |  |  |  | LCK (HCT-116 [2]): 0.2; T/C (HCT-116 [2]): 56%; LCK (MDA-MB-435 [3]): 0.2; T/C (MDA-MB-435 [3]): 41.1% |
| CC(=O)O[C@H]1C(=O)[C@@]2(C)[C@H]([C@H](OC(=O)c3ccccc3)[C@]3(O)C[C@H](OC(=O)[C@H](O)[C@@H](NC(=O)c4ccccc4)c4ccccc4)C(C)=C1C3(C)C)[C@]1(OC(C)=O)CO[C@@H]1C[C@@H]2O [PACLITAXEL] | Toxic | Toxic | Toxic | Toxic | Toxic | Toxic | Toxic | 3.8 | 0.6 | 1.5 | 6.1 | Toxic | 3.4 | 0 | > 20% | 49.2 | 13% | 2.7 | 0.2 | 20% | LCK (PC-3 [15]): 0.3; Activity (Mus musculus [19]): Toxic |
| CC(C)[C@H](O)C(=O)N[C@@H]1C(=O)N[C@@H](C(C)C)c2nc3c(o2)C24c5ccc(cc5N[C@H]2Oc2ccc1cc24)-c1cccc2[nH]cc(c12)-c1cnc-3o1 (single isomer, unassigned) | Non-toxic | Non-toxic | Non-toxic | Non-toxic | Non-toxic | Non-toxic | Non-toxic | 2.4 | 2.1 | 1.6 | 3.9 | Non-toxic | 3.4 | 0.3 | <= 5% | 31.4 | <= 5% | 1.8 | 0.2 | Non-toxic | Activity (Mus musculus [20]): <= 5%; LCK (MDA-MB-435 [21]): 1; T/C (MDA-MB-435 [21]): 3.1%; LCK (HCT-116 [22]): 1; T/C (HCT-116 [22]): 9.3%; half-life [23]: 4.96 h; AUC [24]: 50200 ng·h/mL; clearance [25]: 0.146 mL/min; LCK (HCT-116 [26]): 0.5; T/C (HCT-116 [26]): 26.5%; Vd (Mus musculus [27]): 62.7 mL; LCK (HCT-116 [28]): 0.4; T/C (HCT-116 [28]): 41.9%; concentration at 24 h [29]: 15 ng/mL; Activity (PC-3 [30]): Active; Activity (Mus musculus [19]): Non-toxic |
